Screening results: PubChem BioAssay, several laboratories
Compounds with a hit are over-represented: about 9.2% of the library has one in this group of screens.
Dynein transport = dynein cargo transport inhibition; z-score, hits read low; AID 1381; 220,000 tested, 0.47% active; 3617.4 mouse cells, GR-EGFP nuclear translocation imaging; test concentration mostly 20 µM; stimulated with dexamethasone, 1 µM; active compounds read low;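 active means plate z-score of nuclear minus cytoplasmic receptor signal below a set negative limit, without overly bright fluorescence or cell loss, cut at about -3.5 in these data, passing the limit was not always enough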;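 further: z-score of nuclear minus cytoplasmic ring GR-EGFP intensity difference per well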
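Buffer or medium – tet-free medium with charcoal-stripped serum · Signal – automated 10x imaging of fixed Hoechst-stained cells · Also added – dexamethasone agonist, 1.0 µM final, for 30 min · Incubation – induction 48 h, compound 1 h, agonist 30 min · Read-out – GR-EGFP nuclear translocation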
L major viab = reduces viability of Leishmania major promastigotes; inhibition, % at 10 µM; 200,000 tested, 9% active; resazurin fluorescence viability; in the data active means inhibition above about 50%;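 further: promastigotes grown with compound for 44 hours at 28 °C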
Autophagy mod = modulators of autophagy; MEF GFP-LC3 puncta imaging; test concentration mostly 10 µM; calls only at 10 µM (by protocol); 190,000 tested, 0.98% active;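 active means percentage of spot-positive cells more than 3 SD above its plate mean, without a fluorescence outlier flag or 80% toxicity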
HCT116 bCat-KO = beta-catenin-lacking colon tumor cell growth suppression. HCT116 beta-catenin knockout viability, CellTiter-Glo, 60 h; active compounds read low. viability, % at 10 µM. 140,000 tested, 1.5% active. AID 818;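 active means viability at or under a set limit, the compound median less 4 SD, cut at about 6% in these data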
PTEN del growth = growth suppressors of cells with PTEN tumor suppressor deletion. HCT116 PTEN-null viability, CellTiter-Glo, 60 h; active compounds read low. viability, % at 10 µM. 140,000 tested, 1.2% active. AID 827;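 active means viability at or below a set limit, 4 SD under the median of all tested compounds, cut at about 3.7% in these data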;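 further: PTEN knockout HCT116 line with beta catenin targeted HCT116 as companion control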
A number is an active result; - = inactive; . = no result given; + = active, no number.

SMILES	Dynein transport	L major viab	Autophagy mod	HCT116 bCat-KO	PTEN del growth
CCC(C)n1c(O)c(C=NCCc2ccccc2)c(=O)[nH]c1=S (stereo not drawn)	-	.	.	.	.
Nc1c(C(=O)OCc2ccccc2)c2nc3ccccc3nc2n1Cc1cccs1	-	69	-	-	-
CCCCCCOc1ccc(CN2CCN(C)CC2)cc1	-	100	+	-	-
CNCCCc1ccccc1	-	-	-	-	-
CCN(CC)C1=NC(=[N+](CC)CC)c2ccccc21	-	100	-	-	-
CCCCN1CCC(C#N)(Nc2ccccc2)CC1	-	-	-	-	-
O=C(N/N=C/c1c(O)n(Cc2ccc(F)cc2)c(=S)[nH]c1=O)c1ccncc1	-	.	.	.	.
CCCCCCN1CCN(c2ccc(Cl)cc2)CC1	-	82	-	.	.
C=CCNC(=O)c1c(N)n(Cc2ccco2)c2nc3ccccc3nc12	-	100	-	-	-
Cc1cccc(CNCCc2ccccc2)n1	-	69	-	-	-
C=CCn1c(O)c(C(C)=Nc2cccc(C(F)(F)F)c2)c(=O)[nH]c1=O	-	.	.	.	.
N#CC1=C(N)Oc2c(c(=O)oc3ccccc23)C1c1ccc([N+](=O)[O-])o1 (stereo not drawn)	-	-	-	.	.
CCN1CCN(Cc2ccc(C)cc2)CC1	-	-	-	-	-
CC(=NCCCN1CCOCC1)c1c(O)n(Cc2ccccc2)c(=O)[nH]c1=O	-	90	-	-	-
Cn1c2ccccc2c2c(C(=O)N3CCC4(CC3)OCCO4)cn(C3CCCC3)c(=O)c21	-	-	-	-	-
CCCC1(CCC)C(=O)NC(=Nc2ccc(C)cc2)NC1=O	-	-	-	.	.
O=C1N(CN2CCOCC2)c2ccccc2C1(O)c1c[nH]c2ccccc12 (stereo not drawn)	-	-	-	-	-
CCOC(=O)C1CCN(C=C2C(=O)N(C)C(=S)N(C)C2=O)CC1	-	-	-	-	-
O=C(c1cc(C(=O)NCc2ccccc2)c(=O)n(Cc2ccccc2)c1)c1cc(Cl)ccc1O	-	98	-	-	-
O=c1cccc2n1CC1CC2CN(c2ncnc3c2cnn3-c2ccccc2)C1 (stereo not drawn)	-	-	-	-	-
Fc1ccccc1N1CCN(Cc2c(F)cccc2F)CC1	-	-	-	-	-
O=C(Cc1ccccc1)N1CCN(Cc2ccc([N+](=O)[O-])cc2)CC1	-	-	-	-	-
CCCCCc1nc2c(c(=O)c3ccccc3n2C)c(=O)n1C1CCCCCC1	-	99	-	1.5	1.6
CC(=O)OC1N=C(c2ccccc2)c2cc(C)ccc2NC1=O (stereo not drawn)	-	75	-	-	-
CCOP(=O)(Cc1cc(C(C)=O)c(C)o1)OCC	-	.	.	.	.
SMILES	Dynein transport	L major viab	Autophagy mod	HCT116 bCat-KO	PTEN del growth
COC(=O)C(O)(c1ccc(NC(=O)c2cccs2)cc1)C(F)(F)F (stereo not drawn)	-	.	.	.	.
CC(C)=CCOc1c2occc2cc2ccc(=O)oc12	-	-	-	-	-
O=C1Nc2ccccc2/C1=C/c1cnc[nH]1	-	98	-	-	-
Cc1cc(C=C2C(=O)NC(=S)NC2=O)c(C)n1-c1ccc2c(c1)OCO2	-	86	-	-	-
CSc1ncc(CN2CCCC(C(=O)c3cccc(Cl)c3)C2)cn1 (stereo not drawn)	-	82	-	.	.
CCOC(=O)c1c(-n2c(C)cc(C=C3C(=O)NC(=O)NC3=O)c2C)sc2c1CCCC2	-	84	-	-	-
CCCCCSc1cc(OC)c(CCN(C)C)cc1OC	-	100	-	-	-
Fc1ccc(C(OCCN2CCCC2)c2ccc(Br)cc2)cc1 (stereo not drawn)	-	100	-	-	-
Clc1ccc(CNC2CN3CCC2CC3)cc1 (stereo not drawn)	-	92	-	-	-
Cc1ccc(C(=O)c2cc(Br)ccc2N)cc1	-	-	-	.	.
Cc1cc(C=C2C(=O)NC(=O)NC2=O)c(C)n1-c1ccc2c(c1)OCO2	-	-	-	-	-
CCOC(=O)C1CCN(/C=C2/C(=O)NC(=S)N(c3cccc(OC)c3)C2=O)CC1	-	-	-	.	.
OC1/C(=C/c2ccccc2C(F)(F)F)N2CCC1CC2 (stereo not drawn)	-	-	-	.	.
CCN(CC)c1ccc(N=Cc2c(O)n(CCC3=CCCCC3)c(=O)[nH]c2=O)cc1	-	-	+	-	-
C#CCN1CCN(c2ccc(F)cc2)CC1	-	-	-	.	.
O=C(CCCC1=NS(=O)(=O)c2ccccc2N1)N1CCC2(CC1)OCCO2	-	-	-	-	-
COc1ccc(N2CCN(C(CNC(=O)Oc3ccccc3)c3cccnc3)CC2)cc1 (stereo not drawn)	-	92	-	-	-
Nc1c(C(=O)NCCN2CCOCC2)c2nc3ccccc3nc2n1Cc1ccco1	-	-	-	-	-
O=[N+]([O-])c1ccc(N2CCNCC2)cc1N1CCCCC1	-	76	-	.	.
Cc1ccc(-n2c(-c3cccs3)nc3ccccc3c2=O)cc1	-	-	-	-	-
O=C(NCC(c1cccnc1)N1CCN(c2ccccc2F)CC1)Oc1ccccc1 (stereo not drawn)	-	97	-	-	-
O=C(c1ccc(Cl)cc1)C1CCCN(Cc2cccc3cnccc23)C1 (stereo not drawn)	-	99	-	.	.
C[N+](C)(C)Cc1ccccc1	-	-	-	-	-
CC12CN3CC(C)(CN(C1)C3c1cccnc1)C2=O (stereo not drawn)	-	-	-	-	-
CN1CCC(N(C)c2nc(-c3ccc([N+](=O)[O-])cc3)nc3ccccc23)CC1	-	100	-	1.5	1.5
SMILES	Dynein transport	L major viab	Autophagy mod	HCT116 bCat-KO	PTEN del growth
COc1cccc(C2(O)CCN(CC(=O)Nc3nc(C)cs3)CC2)c1	-	-	-	.	.
CCOC(=O)C1(c2ccccc2)CCN(Cc2cccc(C(=O)O)c2)CC1	-	-	-	-	-
CN1C2CCC1CC(OC(=O)c1ccc(Cl)cc1)C2 (stereo not drawn)	-	97	-	-	-
CCC(=Nc1ccccc1NC(C)=O)c1c(O)n(C)c(=O)n(C)c1=O	-	-	-	-	-
CCN1CCN(C(=O)Cc2c(C)n(C(=O)c3ccc(Cl)cc3)c3ccc(OC)cc23)CC1	-	98	-	.	.
CN1C2CCC1CC(OC(=O)c1ccc(Cl)cc1)(C(=O)O)C2 (stereo not drawn)	-	-	-	-	-
CCOc1ccc(-c2c(C)n(-c3ccc(OCC)cc3)c3[n+]2CCCCC3)cc1	-	.	.	.	.
COC(=O)N(C)c1ccc(C(O)(C(=O)OC)C(F)(F)F)cc1 (stereo not drawn)	-	87	-	-	-
COc1cc(C)cc(CN2CC=C(c3ccccc3)CC2)c1O	-	65	-	.	.
Cc1nn(Cc2ccccc2Cl)c(Cl)c1C(=O)OCC(=O)NC(=O)NC1CCCCC1	-	52	-	-	-
COc1cccc(C(=O)C2CCCN(Cc3cccc4c3OCO4)C2)c1 (stereo not drawn)	-	-	-	.	.
O=c1[nH]c(O)c(/C=C2\C=NN=C2c2ccccc2)c(=O)[nH]1	-	-	-	-	-
